Bioassay records deposited in PubChem by The Scripps Research Institute Molecular Screening Center.
Hits are enriched below; roughly 3.4% of the tested compounds scored in any of these assays.
TAAR1 agonist – agonists of human TAAR1 | activation, % at 3 µM | AID 624467 | CHO RD-HGA16 TAAR1, Fluo-8 calcium fluorescence; vehicle wells 0%, saturating PEA agonist 100% | Q96RJ0 | actives 0.99% (n = 360,000);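 active = activation above the mean activation of all test compounds in the run plus 3 SD, cut at about 38% in these data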
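Repeats: no replicates (n 1) | Material: CHO-derived RD-HGA16 cells with stable Gα16 and human TAAR1 | Technique: Kinetic Fluo-8 calcium fluorescence | Schedule: 17-24 h seeding, 75 min 37 °C dye, 30 min RT | Evaluation: % activation from peak over basal fluorescence ratio, DMSO-to-PEA scaled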
M1 ag – activates human CHRM1 receptor; P11229; CHO-K1 hM1, Fluo-8 calcium fluorescence, agonist mode; 0% DMSO, 100% acetylcholine EC100; activation, % at 3 µM; actives 0.33% (n = 360,000); AID 588814;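 active = activation above the run's mean compound activation plus 3 SD, cut at about 16% in these data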;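 note: peak over basal fluorescence ratio within a 140 s kinetic read after compound addition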
Target sequence (P11229 whole entry, looked up): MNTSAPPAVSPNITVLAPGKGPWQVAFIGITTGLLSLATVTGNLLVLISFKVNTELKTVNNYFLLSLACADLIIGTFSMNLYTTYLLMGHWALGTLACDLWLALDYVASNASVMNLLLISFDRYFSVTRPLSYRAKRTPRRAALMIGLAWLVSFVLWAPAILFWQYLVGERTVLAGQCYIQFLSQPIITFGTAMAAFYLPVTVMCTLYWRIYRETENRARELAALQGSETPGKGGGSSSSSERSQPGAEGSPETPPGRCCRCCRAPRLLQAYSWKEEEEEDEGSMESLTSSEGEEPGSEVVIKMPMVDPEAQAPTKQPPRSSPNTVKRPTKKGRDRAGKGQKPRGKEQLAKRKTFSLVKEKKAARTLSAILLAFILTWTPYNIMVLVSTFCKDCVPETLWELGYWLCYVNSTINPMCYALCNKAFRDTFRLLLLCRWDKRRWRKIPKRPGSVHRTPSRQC
CHRM1 antagonist – blocks human M1 muscarinic receptor; inhibition, % at 3 µM; CHO-K1 hM1, Fluo-8 calcium fluorescence, ACh EC80 antagonist; actives 1.3% (n = 360,000); P11229; AID 588852;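 active = percent inhibition above its own plate's cutoff, namely the mean of that plate's compound wells plus 3 SD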;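 note: peak over basal fluorescence ratio during 140 s after agonist addition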
TAAR1 antag – antagonists of human TAAR1; Q96RJ0; inhibition, % at 3 µM; AID 624466; actives 1.5% (n = 360,000); CHO RD-HGA16 TAAR1, Fluo-8 calcium fluorescence, antagonist;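 active = inhibition above a per-plate cutoff, the mean inhibition of test compounds on that plate plus 3 SD, cut at about 49% in these data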
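Assay system: CHO-derived RD-HGA16 cells stably expressing human TAAR1 plus Gα16. Timing: 140 s kinetic read after compound, 140 s after agonist. Technique: kinetic Fluo-8 calcium fluorescence measurement. Measure: % inhibition of agonist calcium response.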
M1 PAM – potentiates human M1 receptor response to acetylcholine. P11229. actives 0.088% (n = 360,000). activation, % at 3 µM. CHO-K1 hM1, Fluo-8 calcium fluorescence, ACh EC20; 0% = ACh EC20, 100% = maximal ACh; in the data active = activation above about 19%, passing the limit was not always enough
Numbers stand for hits; 0 = inactive; - = no result shown.

SMILES	TAAR1 agonist	M1 ag	CHRM1 antagonist	TAAR1 antag	M1 PAM
COc1cc(NC(=O)c2cnc(N)s2)cc(C(=O)Nc2cccc(C(F)(F)F)c2)c1	0	0	0	0	0
Cc1nc2ccccn2c1-c1csc(Nc2cccc(O)c2)n1	0	0	0	55.2	0
COc1ccc(OC)c(CNS(=O)(=O)c2ccccc2Br)c1	0	-	-	0	-
CC(=O)Nc1ccc(OCCCN2CCC(C(O)(c3ccccc3)c3ccccc3)CC2)cc1	0	-	-	0	-
COC(=O)c1cc(NC(=O)Nc2ccccc2)ccc1Cl	0	0	0	54	0
O=[N+]([O-])c1ccccc1/C=C/CN1CCSCC1	0	0	0	0	0
CC(C)CCNc1nc(N)c([N+](=O)[O-])c(NCC2CCCO2)n1 (stereo unspecified)	39	0	0	0	0
CCOc1ccc2nc(N(CCCN(C)C)C(=O)c3ccc(S(=O)(=O)N4CCc5ccccc5C4)cc3)sc2c1	43	0	0	0	0
COc1ccc(NC2=CC(c3cccc(OC)c3)N(c3ccc(OC)cc3)C2=O)cc1 (stereo unspecified)	0	0	47	0	0
COc1cc(OC)nc(Nc2nc(C(N)Cc3ccc(C(F)(F)F)cc3)cs2)n1 (stereo unspecified)	53	0	0	0	0
Cc1nnc2ccc(Oc3ccc(-c4ccccc4)cc3)nn12	0	0	34	0	0
Cc1ccc(NC(=S)NCc2ccc(Cl)cc2)c(OC(F)F)c1	0	0	34	0	0
C[C@@H](C(=O)NCc1ccccc1)[C@H]1C[C@]1(C)[C@H](NC(=O)OCc1ccccc1)c1ccccc1	0	0	0	62	0
CCOC(=O)N1CCN(C(=O)c2cnc(Nc3ccccc3OC)c3ccccc23)CC1	0	0	33	0	0
NC(N)=N/N=C/c1cccc(Cl)c1Cl	42	0	0	0	0
COCCN1CCCc2nc(-c3ccc(F)cc3)ccc21	0	-	-	0	-
CC(=O)Nc1ccc(S(=O)(=O)N(C)CC(=O)OCC(=O)NCc2ccco2)cc1	0	0	0	0	0
CCCCN1C2=NCCCN2c2ccccc21	0	0	0	0	0
CCc1cc(Cn2nc(-c3ccccc3)cc2C(=O)NCc2cccs2)on1	0	0	0	63	0
CCN(CC)c1ccc(/C=C(/C#N)C(=O)NCc2ccccc2)o1	54	16	0	54	0
Cc1ccccc1C1=CC(=O)CC(C)(C)C1=O	0	-	-	0	-
Cc1cc(N2CCN(c3cccc(C(F)(F)F)c3)CC2)n2nc(C)nc2n1	0	0	0	0	31
COc1cccc(OC)c1C(=O)NC(=S)Nc1cc(-c2nc3ccccc3[nH]2)ccc1Cl	0	0	0	50	0
COc1cccc(CNC(=O)[C@H]2CCCN2C(=O)[C@H]2CCCN2C(=O)c2ccc(F)cc2F)c1	0	-	-	0	-
COc1ccc(C(C(=O)NCC2CCCO2)N(Cc2ccccc2)C(=O)c2snc(C(N)=O)c2N)cc1OC (stereo unspecified)	0	0	0	0	0
SMILES	TAAR1 agonist	M1 ag	CHRM1 antagonist	TAAR1 antag	M1 PAM
CN(C)CCOC(=O)C1(c2ccccc2)CCOCC1	0	0	23	0	0
Cn1c(=O)oc2ccc(S(=O)(=O)Nc3ccc(Cl)cc3[N+](=O)[O-])cc21	0	-	-	0	-
Cc1ccc(C(O)(CCN2CCCCC2)c2ccccc2)cc1 (stereo unspecified)	0	0	100.5	0	0
Cc1ccc(CCNC(=O)C2CC(c3ccccc3[N+](=O)[O-])=NO2)cc1 (stereo unspecified)	0	0	0	0	0
Cc1ccc([N+](=O)[O-])c(OCCN2CCC(Cc3ccccc3)CC2)c1	0	0	84	0	0
CC(C)C[C@H]1CNC(=S)N1CC1CCN(CCC23CC4CC(CC(C4)C2)C3)CC1	0	0	88	0	0
COC(=O)c1cc2c(c3c4cc(C#N)ccc4n(S(=O)(=O)c4ccc(C)cc4)c13)C(=O)N(C)C2	0	-	-	0	-
O=C(Nc1ccccc1)Nc1ccc(Cl)c([N+](=O)[O-])c1	0	0	0	0	0
CN(C)CCCOc1ccc2c(c1)Sc1ccccc1CC2=O	0	24	0	0	0
CCOC(=O)C1(CCOc2ccccc2)CCN(Cc2ccncc2)CC1	0	0	0	0	0
CCN(CC)CCNC(=O)c1ccc2c(c1NCCO)C(=O)c1ccccc1C2=O	0	0	0	0	0
C[C@H]1c2cccc(O)c2C(O)=C2C(=O)[C@]3(O)C(O)=C(C(N)=O)C(=O)[C@@H](N(C)C)[C@@H]3[C@@H](O)[C@@H]21	-	25	0	-	0
O=C(CNC(=O)c1ccccc1F)NCCN1C(=O)S/C(=C\c2ccccc2Cl)C1=O	0	0	0	0	0
COc1cc(N2CCCC2)c(OC)cc1/C=C1/NC(=S)NC1=O	45.1	52.7	0	50.8	0
Cc1cccc(NC(=O)c2cccc(NC(=O)c3ccco3)c2)c1	0	0	0	0	0
CC(N)c1csc(Nc2cc(Oc3ccccc3)ncn2)n1 (stereo unspecified)	0	0	0	0	0
NS(=O)(=O)c1ccc(CCNC(=O)c2ccc(NS(=O)(=O)c3ccc4[nH]c(=O)[nH]c4c3)cc2)cc1	0	0	0	0	0
CCC(=O)c1ccc(OCC(=O)Nc2cccc(S(=O)(=O)N3CCCCCC3)c2)cc1	0	0	47	0	0
O=C(Nc1ccn(Cc2ccccc2F)n1)c1ccc(COc2ccc(Br)cc2)cc1	0	0	32.9	0	0
CCOC(=O)COc1ccc(S(=O)(=O)Nc2ccc3c(c2)OCO3)cc1	0	0	0	0	0
COC(C[C@@H]1O[C@H]1C(=O)COCc1ccccc1)OC	0	0	0	0	30
COc1ccc(-c2cnc(SCC(=O)Nc3ccc4c(c3)OCO4)n2Cc2ccco2)cc1	0	0	0	51	0
COc1ccc(S(=O)(=O)N2CCC(N3CCN(Cc4ccccc4)CC3)CC2)cc1	0	0	84	0	0
CCOC(=O)Cc1csc(NC(=O)C(C)c2ccc([N+](=O)[O-])cc2)n1 (stereo unspecified)	49.7	0	0	0	0
COc1ccc(CCN(C)C(=O)c2cc(-c3ccccc3)nc3ccccc23)cc1OC	0	0	0	0	0
Clc1ccc(-c2cc(C3CCNCC3)[nH]n2)cc1	0	0	0	0	0
O=C1c2cc(Cl)ccc2-c2c(O)cc(Cl)cc21	0	0	36	0	0
Cc1ccccc1CN1C(=O)c2ccccc2Sc2ccc(C(=O)NCCN3CCOCC3)cc21	0	0	0	0	0
O=C(O)c1cccc(N2C(=O)C3CC=CCC3C2=O)c1 (stereo unspecified)	0	0	0	0	0
COc1ccc(CCN2CC(=O)N3CCc4ccc(N5CCOCC5)cc4C3CC2=O)cc1OC (stereo unspecified)	0	-	-	0	-
